Tests used:
[1] = folding enthalpy; higher = less favourable; fluorescence melt of hairpins on a sequencing array, two-state fit; details: sodium 0.088 M
Summary of the method: (§1)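 Melting temperature and folding enthalpy were derived from bootstrapped two-state fits. The fitted temperatures were raised by 9.35 °C to agree with UV melts, and four replicates were combined by inverse variance. The underlying data were Cy3 fluorescence images of library hairpins, with annealed Cy3 and quencher oligos, on a sequenced MiSeq flow cell in 50 mM Na-HEPES pH 8.0, 25 mM NaCl, taken in 2.5 °C steps up to 60 °C, normalised to pre-quench Cy3 and to control constructs.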

[2] = melting temperature; fluorescence melt of hairpins on a sequencing array, two-state fit, raised by 9.35 °C to match UV melts; details: sodium 0.088 M
Summary of the method: as §1

Row | Sequence | folding enthalpy [1] | Tm [2]
1 | GAGCCCCCGAAAGGGCTC (((..(((....)))))) | -135 kJ/mol | 65.4 °C
2 | GAGCCCGAAAGGGACTC ((((((....))).))) | -95.9 kJ/mol | 54.8 °C
3 | GAGCCCGAAAGGGGGCTC ((((((....)))..))) | -95.6 kJ/mol | 68.6 °C
4 | GAGCCCGCGAAAGCGCTC (((..(((....)))))) | -46.7 kJ/mol | 39.2 °C
5 | GAGCCCGGAAACGGGTTC ((.((((....)))).)) | -113 kJ/mol | 56.7 °C
6 | GAGCCGGCGAAAGCCCTC (((..(((....)))))) | -34.2 kJ/mol | 28.7 °C
7 | GAGCCTGGAAACAGACTC (((.(((....))).))) | -134 kJ/mol | 43.6 °C
8 | GAGCCTGGAAACGGGTTC ((.((.(....).)).)) | -115 kJ/mol | 36.4 °C
9 | GAGCGACCGAAAGGTCTC (((..(((....)))))) | -42.6 kJ/mol | 33.1 °C
10 | GAGCGCCGAAAGGCTCTC (((.(((....))).))) | -89.3 kJ/mol | 50.7 °C
11 | GAGCGCGAAAGCGACCTC ((((((....)))..))) | -49.2 kJ/mol | 46.6 °C
12 | GAGCGCGAAAGCGCCCTC ((((((....)))..))) | -31.8 kJ/mol | 46.8 °C
13 | GAGCGCGAAAGCGTACTC ((((((....)))..))) | -50.7 kJ/mol | 44.4 °C
14 | GAGCGGACGAAAGTCCTC (((..(((....)))))) | -34.8 kJ/mol | 29.9 °C
15 | GAGCGGGCGAAAGCCCTC (((..(((....)))))) | -28.1 kJ/mol | 25.9 °C
16 | GAGCGGGGAAACCTGCTC ((((.((....)).)))) | -128 kJ/mol | 57.3 °C
17 | GAGCGTCCGAAAGGACTC (((..(((....)))))) | -33.1 kJ/mol | 30.7 °C
18 | GAGCGTGGAAACACACTC (((.(((....))).))) | -128 kJ/mol | 45.9 °C
19 | GAGCGTGGAAACACGTTC ((.((((....)))).)) | -103 kJ/mol | 52.5 °C
20 | GAGCGTGGAAACATGCTC ((((.((....)).)))) | -232 kJ/mol | 55 °C
21 | GAGCGTGGAAACGCGTTC ((.((.(....).)).)) | -50.5 kJ/mol | 51.7 °C
22 | GAGCTACGAAAGTATCTC (((.(((....))).))) | -105 kJ/mol | 36.9 °C
23 | GAGCTCGCGAAAGCGCTC (((..(((....)))))) | -59.4 kJ/mol | 41.8 °C

Row | Sequence | folding enthalpy [1] | Tm [2]
24 | GAGCTCGGAAACAAGCTC (((((.(....).))))) | -126 kJ/mol | 43 °C
25 | GAGCTCGGAAACGAGCCC (.(((((....))))).) | -31.6 kJ/mol | 59.5 °C
26 | GAGCTCGGAAACGAGTTC ((.((((....)))).)) | -122 kJ/mol | 53 °C
27 | GAGCTCGGAAACGGGCTC ((((.((....)).)))) | -185 kJ/mol | 60.7 °C
28 | GAGCTGAAAAGCTC (((((....))))) | -114 kJ/mol | 57.2 °C
29 | GAGCTGCCGAAAGGCCTC (((..(((....)))))) | -47.2 kJ/mol | 32.7 °C
30 | GAGCTGCGAAAGCAACTC (((.(((....))).))) | -133 kJ/mol | 51.2 °C
31 | GAGCTGGCGAAAGCCCTC (((..(((....)))))) | -24.3 kJ/mol | 36.6 °C
32 | GAGCTGGGAAACTAGCTC (((((.(....).))))) | -162 kJ/mol | 52.5 °C
33 | GAGCTTGAAAAAGCTC ((((((....)))))) | -174 kJ/mol | 58.1 °C
34 | GAGCTTGCGAAAGCACTC (((..(((....)))))) | -45.8 kJ/mol | 39.7 °C
35 | GAGGACGAAAGTCAGCTC ((((((....)))..))) | -62.9 kJ/mol | 42 °C
36 | GAGGACGAAAGTCATCTC ((((((....)))..))) | -80.1 kJ/mol | 51.8 °C
37 | GAGGACGAAAGTCCACTC ((((((....)))..))) | -53 kJ/mol | 52.4 °C
38 | GAGGACGAAAGTCCGCTC ((((((....)))..))) | -50.5 kJ/mol | 67.5 °C
39 | GAGGACGGAAACGTCTTC ((.((((....)))).)) | -74.6 kJ/mol | 47.3 °C
40 | GAGGAGAAATCCTC (((((....))))) | -91 kJ/mol | 43.4 °C
41 | GAGGAGCGAAAGCTCTC (((.(((....)))))) | -38.4 kJ/mol | 48.2 °C
42 | GAGGAGCGAAAGCTGCTC (((.(((....))).))) | -142 kJ/mol | 63.7 °C
43 | GAGGAGGAAACTCCTC ((((((....)))))) | -131 kJ/mol | 55.9 °C
44 | GAGGCAGGAAACTACCTC ((((.((....)).)))) | -113 kJ/mol | 40.3 °C
45 | GAGGCAGGAAACTGCCCC (.(((((....))))).) | -38.1 kJ/mol | 44.2 °C
46 | GAGGCAGGAAACTGCTTC ((.((((....)))).)) | -75.4 kJ/mol | 47.7 °C

Row | Sequence | folding enthalpy [1] | Tm [2]
47 | GAGGCCCGAAAGGGCTC (((.(((....)))))) | -41.6 kJ/mol | 57.9 °C
48 | GAGGCCGAAAGGCAACTC ((((((....)))..))) | -59.6 kJ/mol | 46.7 °C
49 | GAGGCCGAAAGGCGCTC ((((((....))).))) | -57.9 kJ/mol | 57 °C
50 | GAGGCCGAAAGGCTCCTC ((((((....)))..))) | -42.7 kJ/mol | 40.8 °C
51 | GAGGCCGGAAACGGTCTC (((.(((....))).))) | -151 kJ/mol | 64.8 °C
52 | GAGGCGGCGAAAGCCCTC (((..(((....)))))) | -46 kJ/mol | 43.1 °C
53 | GAGGCGGGAAACCACCCC (.((.((....)).)).) | -56.9 kJ/mol | 27.8 °C
54 | GAGGCGGGAAACCGTCTC (((.(((....))).))) | -160 kJ/mol | 56.8 °C
55 | GAGGCGGGAAACTGCCTC (((((.(....).))))) | -164 kJ/mol | 61.1 °C
56 | GAGGCTCCGAAAGGACTC (((..(((....)))))) | -64.7 kJ/mol | 34.4 °C
57 | GAGGGAGGAAACTCCCTC (((((((....))))))) | -172 kJ/mol | 62.9 °C
58 | GAGGGCCGAAAGGCCTC (((.(((....)))))) | -40.8 kJ/mol | 52.6 °C
59 | GAGGGCCGAAAGGCTCTC (((.(((....))).))) | -128 kJ/mol | 67 °C
60 | GAGGGCGAAAGCCAGCTC ((((((....)))..))) | -57.3 kJ/mol | 46.7 °C
61 | GAGGGCGAAAGCCATCTC ((((((....)))..))) | -67.9 kJ/mol | 65.6 °C
62 | GAGGGCGAAAGCCCCCTC ((((((....)))..))) | -30.7 kJ/mol | 42.7 °C
63 | GAGGGCGAAAGCCTCCTC ((((((....)))..))) | -40.4 kJ/mol | 40.5 °C
64 | GAGGGCGAAAGCCTCTC ((((((....))).))) | -67.4 kJ/mol | 53.2 °C
65 | GAGGGCGAAAGCCTTCTC ((((((....)))..))) | -69.2 kJ/mol | 52 °C
66 | GAGGGCGCGAAAGCGCTC (((..(((....)))))) | -32.2 kJ/mol | 42.5 °C
67 | GAGGGCGGAAACACCCCC (.(((.(....).))).) | -68.5 kJ/mol | 30.9 °C
68 | GAGGGCGGAAACGCTCTC (((.(((....))).))) | -134 kJ/mol | 57.2 °C
69 | GAGGGGGGAAACCCCCCC (.(((((....))))).) | -35.1 kJ/mol | 52.5 °C

Row | Sequence | folding enthalpy [1] | Tm [2]
70 | GAGGTACGAAAGTACTC (((.(((....)))))) | -56.9 kJ/mol | 45.8 °C
71 | GAGGTACGAAAGTAGCTC (((.(((....))).))) | -186 kJ/mol | 57.9 °C
72 | GAGGTACGAAAGTATCTC (((.(((....))).))) | -135 kJ/mol | 50.5 °C
73 | GAGGTAGGAAACTACCCC (.(((((....))))).) | -50.6 kJ/mol | 39.1 °C
74 | GAGGTAGGAAACTACCTC (((((((....))))))) | -155 kJ/mol | 60 °C
75 | GAGGTCGGAAACGACCCC (.(((((....))))).) | -38.6 kJ/mol | 48.3 °C
76 | GAGGTCGGAAACGACTTC ((.((((....)))).)) | -87.5 kJ/mol | 48.6 °C
77 | GAGGTGACGAAAGTCCTC (((..(((....)))))) | -73.8 kJ/mol | 34.9 °C
78 | GAGGTGGGAAACCACTTC ((.((((....)))).)) | -89.4 kJ/mol | 46 °C
79 | GAGGTGGGAAACCGCCTC ((((.((....)).)))) | -196 kJ/mol | 57.1 °C
80 | GAGGTTCCGAAAGGACTC (((..(((....)))))) | -62.5 kJ/mol | 31.6 °C
81 | GAGGTTGCGAAAGCACTC (((..(((....)))))) | -47.4 kJ/mol | 33.9 °C
82 | GAGGTTGGAAACAGTCTC (((..((....))..))) | -42.3 kJ/mol | 25.6 °C
83 | GAGTAACCGAAAGGTCTC (((..(((....)))))) | -69.7 kJ/mol | 33.2 °C
84 | GAGTAACGAAAGTTTCTC (((.(((....))).))) | -126 kJ/mol | 40.3 °C
85 | GAGTAAGGAAACTTACCC (.(((((....))))).) | -61.1 kJ/mol | 28.4 °C
86 | GAGTACCCGAAAGGGCTC (((..(((....)))))) | -63.9 kJ/mol | 32.4 °C
87 | GAGTACGAAAGTAAACTC ((((((....)))..))) | -109 kJ/mol | 35.9 °C
88 | GAGTACGAAAGTAATCTC ((((((....)))..))) | -114 kJ/mol | 42.5 °C
89 | GAGTACGAAAGTACACTC ((((((....)))..))) | -67.7 kJ/mol | 48.3 °C
90 | GAGTACGAAAGTACCCTC ((((((....)))..))) | -55.2 kJ/mol | 38.6 °C
91 | GAGTACGAAAGTAGACTC ((((((....)))..))) | -70.4 kJ/mol | 35.8 °C

— the array DNA melting data of Ke et al. (doi:10.1101/2024.01.08.574731)
